Tests used:
[1] = AUC (0 to infinity) in rat at 1000 mg/kg, iv administered as 0.5 hrs infusion by HPLC-MS method; format: ADME, organism-based; parameters: dose 1000 mg/kg, route intravenous, time infinity; conditions: in vivo
[2] = system: Homo sapiens; test: Toxicity in human at 250 to 1500 mg administered as 3 hrs of infusion; format: organism-based; conditions: in vivo, iv
In short: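 Phase 1 study in 36 normal (healthy) volunteers under GCP. Single 3 h infusions were given at 250, 500, 750, 1000, 1250 or 1500 mg, and drug-related adverse events were recorded.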

[3] = system: Klebsiella pneumoniae; test: Inhibition of Klebsiella pneumoniae KP1084 SHV-11 assessed as biapenem MIC at 4 ug/ml by broth microdilution method
[4] = system: Klebsiella pneumoniae; test: Inhibition of Klebsiella pneumoniae KP1004 KPC-2 assessed as ertapenem MIC at 4 ug/ml by broth microdilution method
In short: (§1)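 CLSI broth microdilution (M07-A9, 2012) MIC of the carbapenem against clinical serine carbapenemase-producing strain, tested alone and with the inhibitor held at a fixed 4 μg/mL.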

[5] = system: Klebsiella pneumoniae; test: Inhibition of Klebsiella pneumoniae KP1008 KPC-2 assessed as biapenem MIC at 4 ug/ml by broth microdilution method; in short: as §1
[6] = system: Klebsiella pneumoniae; test: Inhibition of Klebsiella pneumoniae KP1082 KPC-2 assessed as biapenem MIC at 4 ug/ml by broth microdilution method; in short: as §1
[7] = system: Enterobacter cloacae; test: Inhibition of Enterobacter cloacae ECL1058 SHV-11 assessed as biapenem MIC at 4 ug/ml by broth microdilution method
[8] = system: Klebsiella pneumoniae; test: Inhibition of Klebsiella pneumoniae KP1004 KPC-2 assessed as imipenem MIC at 4 ug/ml by broth microdilution method; in short: as §1
[9] = molecular target: Lysosomal protective protein (Homo sapiens, UniProt P10619); test: Inhibition of cathepsin A (unknown origin) using MCA-RPPGFSAFK-Dnp as substrate preincubated for 10 mins followed by substrate addition measured for 30 mins by […] analysis
Chain of Lysosomal protective protein (P10619 29-326 limits assumed): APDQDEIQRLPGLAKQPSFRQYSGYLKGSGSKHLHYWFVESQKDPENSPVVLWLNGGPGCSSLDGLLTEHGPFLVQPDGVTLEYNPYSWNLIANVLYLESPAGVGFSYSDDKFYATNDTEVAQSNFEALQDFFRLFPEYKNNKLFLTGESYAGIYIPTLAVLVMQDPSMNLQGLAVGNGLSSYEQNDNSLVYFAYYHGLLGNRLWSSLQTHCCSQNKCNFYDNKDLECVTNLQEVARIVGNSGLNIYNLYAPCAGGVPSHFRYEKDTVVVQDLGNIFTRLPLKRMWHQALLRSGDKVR
Chain of Lysosomal protective protein (P10619 327-480 limits assumed): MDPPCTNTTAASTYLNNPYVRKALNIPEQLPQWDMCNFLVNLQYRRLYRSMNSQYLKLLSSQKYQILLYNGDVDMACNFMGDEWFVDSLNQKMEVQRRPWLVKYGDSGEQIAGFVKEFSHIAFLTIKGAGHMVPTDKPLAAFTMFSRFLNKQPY

[10] = molecular target: Carbapenem-hydrolyzing beta-lactamase KPC (Klebsiella pneumoniae) (UniProt Q9F663); test: Inhibition of Klebsiella pneumoniae KP1083 KPC-3 assessed as meropenem MIC at 4 ug/ml by broth microdilution method; in short: as §1
[11] = system: Klebsiella pneumoniae; test: Inhibition of Klebsiella pneumoniae KP1087 CTX-M-15 assessed as meropenem MIC at 4 ug/ml by broth microdilution method; in short: as §1
[12] = molecular target: T1, Class A carbapenemase (Enterobacter cloacae) (UniProt A7WP95); test: Inhibition of Enterobacter cloacae ECL1058 KPC-3 assessed as biapenem MIC at 4 ug/ml by broth microdilution method
T1 sequence (whole entry): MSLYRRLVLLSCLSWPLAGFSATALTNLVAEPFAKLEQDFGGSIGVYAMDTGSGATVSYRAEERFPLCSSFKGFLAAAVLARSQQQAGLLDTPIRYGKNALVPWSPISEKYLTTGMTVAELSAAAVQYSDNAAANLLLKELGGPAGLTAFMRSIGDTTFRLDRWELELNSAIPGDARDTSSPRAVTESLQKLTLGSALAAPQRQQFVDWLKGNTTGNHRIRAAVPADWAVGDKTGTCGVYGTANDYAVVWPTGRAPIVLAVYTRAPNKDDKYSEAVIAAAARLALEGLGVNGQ

[13] = molecular target: Beta-lactamase TEM (Enterobacter cloacae) (UniProt Q6W9J1); test: Inhibition of Enterobacter cloacae ECL1058 TEM-1 assessed as ertapenem MIC at 4 ug/ml by broth microdilution method
[14] = system: Klebsiella pneumoniae; test: Inhibition of Klebsiella pneumoniae KP1087 SHV-11 assessed as ertapenem MIC at 4 ug/ml by broth microdilution method; in short: as §1
[15] = molecular target: Tissue-type plasminogen activator (Homo sapiens, UniProt P00750); test: Inhibition of tissue plasminogen activator (unknown origin) using GK-pNA as substrate preincubated for 10 mins followed by substrate addition measured for 30 mins by spectrophotometric analysis
Chain of Tissue-type plasminogen activator (P00750 whole entry): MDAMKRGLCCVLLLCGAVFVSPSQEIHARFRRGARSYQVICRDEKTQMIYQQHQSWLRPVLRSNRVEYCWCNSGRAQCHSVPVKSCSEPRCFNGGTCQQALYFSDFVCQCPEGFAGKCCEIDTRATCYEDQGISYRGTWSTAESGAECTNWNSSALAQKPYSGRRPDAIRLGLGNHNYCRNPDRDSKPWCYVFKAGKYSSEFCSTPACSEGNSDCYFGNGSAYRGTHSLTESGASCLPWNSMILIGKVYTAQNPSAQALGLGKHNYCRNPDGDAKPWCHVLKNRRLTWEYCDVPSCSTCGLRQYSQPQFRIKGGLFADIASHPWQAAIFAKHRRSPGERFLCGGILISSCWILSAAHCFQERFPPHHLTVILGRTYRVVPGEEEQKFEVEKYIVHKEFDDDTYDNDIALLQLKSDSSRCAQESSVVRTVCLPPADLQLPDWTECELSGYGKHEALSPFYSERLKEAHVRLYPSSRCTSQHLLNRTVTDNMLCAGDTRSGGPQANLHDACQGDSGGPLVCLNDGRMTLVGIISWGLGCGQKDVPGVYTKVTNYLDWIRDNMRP
In short: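 Tissue plasminogen activator (commercial) in 30 mM Tris-HCl, pH 8.5, 30 mM imidazole, 130 mM NaCl. Incubated with inhibitor at several concentrations for 10 min at 37 °C. GK-pNA (listed at 100 μM) was added and absorbance followed for 30 min. Rates were relative to a no-treatment control; IC50 is the concentration giving 50% inhibition.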

[16] = system: Klebsiella pneumoniae; test: Inhibition of Klebsiella pneumoniae KP1087 SHV-11 assessed as biapenem MIC at 4 ug/ml by broth microdilution method
In short: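 CLSI broth microdilution (M07-A9) against clinical K. pneumoniae strain KP1087 (KPC-2, CTX-M-15, SHV-11, TEM-1); carbapenem MIC (μg/mL) read with the inhibitor held at a fixed 4 μg/mL, alongside carbapenem alone.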

[17] = system: Enterobacter cloacae; test: Inhibition of Enterobacter cloacae ECL1058 SHV-11 assessed as imipenem MIC at 4 ug/ml by broth microdilution method
[18] = molecular target: Beta-lactamase (Klebsiella pneumoniae) (UniProt Q93LQ9); test: Inhibition of Klebsiella pneumoniae KP1083 KPC-3 assessed as biapenem MIC at 4 ug/ml by broth microdilution method; in short: as §1
[19] = Cmax in rat at 100 mg/kg, iv administered as 0.5 hrs infusion by HPLC-MS method; format: ADME, organism-based; parameters: dose 100 mg/kg, route intravenous; conditions: in vivo
[20] = system: Enterobacter cloacae; test: Inhibition of Enterobacter cloacae ECL1003 SHV assessed as cefepime MIC at 4 ug/ml by broth microdilution method
In short: (§2)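 CLSI broth microdilution (M07-A9) against clinical strains expressing serine β-lactamases.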

[21] = system: Klebsiella pneumoniae; test: Inhibition of Klebsiella pneumoniae KP1008 KPC-2 assessed as meropenem MIC at 4 ug/ml by broth microdilution method; in short: as §1
[22] = system: Klebsiella oxytoca; test: Inhibition of Klebsiella oxytoca KX1017 SHV-30 assessed as ertapenem MIC at 4 ug/ml by broth microdilution method
[23] = molecular target: T1, Class A carbapenemase (Enterobacter cloacae); test: Inhibition of Enterobacter cloacae ECL1058 KPC-3 assessed as meropenem MIC at 4 ug/ml by broth microdilution method
[24] = Inhibition of Escherichia coli recombinant CTX-M-15 assessed as substrate nitrocefin degradation preincubated for 10 mins followed by substrate addition measured every 10 secs for 10 mins by spectrophotometric analysis
In short: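 β-Lactamases purified from overexpressing recombinant E. coli. Enzyme preincubated with inhibitor at varying concentrations for 10 min at room temperature in 50 mM Na phosphate pH 7.0, 0.1 mg/mL BSA. Then 50 μM nitrocefin (final) added and cleavage read at 490 nm every 10 s for 10 min. Ki derived by the Waley method.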

[25] = system: Klebsiella oxytoca; test: Inhibition of Klebsiella oxytoca KX1019 OXA-2 assessed as ertapenem MIC at 4 ug/ml by broth microdilution method
[26] = molecular target: Class A carbapenemase KPC-2 (Escherichia coli) (UniProt A8DS27); test: Inhibition of Escherichia coli EC1007 KPC-3 assessed as biapenem MIC at 4 ug/ml by broth microdilution method
[27] = system: Klebsiella oxytoca; test: Inhibition of Klebsiella oxytoca KX1001 OXA-2 assessed as cefepime MIC at 4 ug/ml by broth microdilution method; in short: as §2
[28] = molecular target: Beta lactamase TEM-1 (Klebsiella pneumoniae) (UniProt Q7B899); test: Inhibition of Klebsiella pneumoniae KP1084 TEM-1 assessed as meropenem MIC at 4 ug/ml by broth microdilution method; in short: as §1

For `O=C(O)C[C@@H]1CC[C@H](NC(=O)Cc2cccs2)B(O)O1` [VABORBACTAM], the AUC(0-inf) [1] was 1040 µg·h/mL, the Activity [2] was “Non-toxic” and the MIC [3] was 0.25 µg/mL. For the same molecule, the MIC [4] was at most 0.06 µg/mL, the MIC [5] was at most 0.06 µg/mL and the MIC [6] was at most 0.06 µg/mL. It also gave an MIC [7] of under 0.06 µg/mL, an MIC [8] of at most 0.06 µg/mL and an IC50 [9] of 1000 µM. It also gave an MIC [10] of under 0.06 µg/mL, an MIC [11] of 1 µg/mL and an MIC [12] of under 0.06 µg/mL. It also gave an MIC [13] of 0.25 µg/mL, an MIC [14] of 2 µg/mL and an IC50 [15] of over 1000 µM. The MIC [16] was 0.25 µg/mL, the MIC [17] was 0.25 µg/mL and the MIC [18] was under 0.06 µg/mL. For the same molecule, the Cmax [19] was 231 µg/mL, the MIC [20] was 8 µg/mL and the MIC [21] was at most 0.06 µg/mL. It also gave an MIC [22] of 0.25 µg/mL, an MIC [23] of under 0.06 µg/mL and a Ki [24] of 0.044 µM. The MIC [25] was 0.25 µg/mL, the MIC [26] was under 0.06 µg/mL and the MIC [27] was 0.5 µg/mL. It also gave an MIC [28] of 0.5 µg/mL.
